Reference: ChEMBL document CHEMBL1649514, “AmpDI is involved in expression of the chromosomal L1 and L2 beta-lactamases of Stenotrophomonas maltophilia” (2009)
≈ marks a conversion by molar mass, not a printed value.

Tests used:
Type in all cases: functional
[1] = system: Stenotrophomonas maltophilia; test: Antimicrobial activity against Stenotrophomonas maltophilia KJ by twofold serial agar dilution method
Outline: (§1)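 MICs by standard twofold serial agar dilution following CLSI guidelines, done in triplicate. Strains were wild-type clinical isolate KJ, which produces L1 and L2 β-lactamases, and its isogenic ampDI, ampDII and ampDI/ampDII deletion mutants. For cefepime, imipenem and meropenem, MICs were instead read from Etest strips per the manufacturer's instructions.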

[2] = system: Stenotrophomonas maltophilia; test: Antimicrobial activity against ampD1-deficient Stenotrophomonas maltophilia KJ by twofold serial agar dilution method; outline: as §1
[3] = system: Stenotrophomonas maltophilia; test: Antimicrobial activity against ampD2-deficient Stenotrophomonas maltophilia KJ by twofold serial agar dilution method; outline: as §1
[4] = system: Stenotrophomonas maltophilia; test: Antimicrobial activity against ampD1-, ampD2-deficient Stenotrophomonas maltophilia KJ by twofold serial agar dilution method; outline: as §1

Row | Compound | MIC [1] [µg/mL] | MIC [2] [µg/mL] | MIC [3] [µg/mL] | MIC [4] [µg/mL]
1 | C[C@H]1[C@H](NC(=O)/C(=N\OC(C)(C)C(=O)O)c2csc(N)n2)C(=O)N1S(=O)(=O)O [AZTREONAM] | > 2050 | > 2050 | > 2050 | > 2050
2 | CC1(C)S[C@@H]2[C@H](NC(=O)C(C(=O)O)c3ccccc3)C(=O)N2[C@H]1C(=O)O (stereo partly specified) [CARBENICILLIN] | 1020 (≈ 2710 µM) | 1020 (≈ 2710 µM) | 1020 (≈ 2710 µM) | 1020 (≈ 2710 µM)
3 | CO/N=C(\C(=O)N[C@@H]1C(=O)N2C(C(=O)[O-])=C(C[N+]3(C)CCCC3)CS[C@H]12)c1csc(N)n1 [CEFEPIME] | 64 (≈ 133 µM) | 96 (≈ 200 µM) | 64 (≈ 133 µM) | 96 (≈ 200 µM)
4 | CO[C@@]1(NC(=O)Cc2cccs2)C(=O)N2C(C(=O)O)=C(COC(N)=O)CS[C@@H]21 [CEFOXITIN] | 1020 (≈ 2400 µM) | 1020 (≈ 2400 µM) | 1020 (≈ 2400 µM) | 1020 (≈ 2400 µM)
5 | CO/N=C(\C(=O)N[C@@H]1C(=O)N2C(C(=O)O)=C(CSc3nc(=O)c(O)nn3C)CS[C@H]12)c1csc(N)n1 [CEFTRIAXONE] | 256 (≈ 462 µM) | 256 (≈ 462 µM) | 256 (≈ 462 µM) | 256 (≈ 462 µM)
6 | CO/N=C(\C(=O)N[C@@H]1C(=O)N2C(C(=O)O)=C(COC(N)=O)CS[C@H]12)c1ccco1 [CEFUROXIME] | 2050 (≈ 4830 µM) | 2050 (≈ 4830 µM) | 2050 (≈ 4830 µM) | 2050 (≈ 4830 µM)
7 | C[C@@H](O)[C@H]1C(=O)N2C(C(=O)O)=C(SCCNC=N)C[C@H]12 [IMIPENEM ANHYDROUS] | > 32 | > 32 | > 32 | > 32
8 | C[C@@H](O)[C@H]1C(=O)N2C(C(=O)O)=C(S[C@@H]3CN[C@H](C(=O)N(C)C)C3)[C@H](C)[C@H]12 [MEROPENEM] | > 32 | > 32 | > 32 | > 32
9 | CCN1CCN(C(=O)N[C@@H](C(=O)N[C@@H]2C(=O)N3[C@@H]2SC(C)(C)[C@@H]3C(=O)O)c2ccccc2)C(=O)C1=O [PIPERACILLIN] | 1020 (≈ 1980 µM) | 1020 (≈ 1980 µM) | 1020 (≈ 1980 µM) | 1020 (≈ 1980 µM)
